Where two headings read alike, the source gives them in different places.
What was measured:
[1] = system: MCF-7 human breast carcinoma cells; test: Growth of human breast carcinoma MCF-7 cells; format: cell-based; conditions: for IC50: read-out: Inhibition of cell growth IC50 (μM) ± S. D., MCF-7 cells, 48 h, sulforhodamine B
Summary of the method: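 MCF-7 cells from the NCI drug screening group, grown in RPMI with 10% heat-treated fetal bovine serum. About 5,000 cells per well seeded, adhered overnight, then exposed to test compound for 48 h at 37 °C in humidified 5% CO2; final DMSO 0.5% (v/v). Growth read as cellular protein by sulforhodamine B staining. IC50 is 50% growth inhibition.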

tubulin [2] = test: Binding of radiolabeled colchicine to tubulin; parameters: species or system bovine
preformed microtubules = test: Binding of radiolabeled paclitaxel to preformed microtubules; conditions: unpublished data
[3] = system: purified bovine brain tubulin; test: Turbidimetric tubulin assembly assay in glutamate; format: biochemical
cultured cells = test: Microtubule bundle formation in cultured cells; format: cell-based; conditions: synthetic compound
tubulin [4] = test: Binding of [3H]vinblastine to tubulin; conditions: authors' attempt to reproduce ref 3
tubulin [5] = conditions: cited from earlier work
[6] = system: purified bovine brain tubulin; test: Electron microscopy of polymer morphology; format: biochemical; conditions: 10 μM compound, 10 μM tubulin, 0.75 M glutamate, 30 min at 30 °C
Summary of the method: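 Purified bovine brain tubulin with microtubule-associated proteins removed, at 10 μM, in 0.75 M monosodium glutamate (stock pH 6.6), 10 μM GTP and 4% DMSO. Test compound at 10 μM, with a no-addition control. After 30 min at 30 °C, aliquots were put on carbon-coated Formvar copper grids and stained with 5-10 drops of 1% uranyl acetate. Excess stain was wicked off and grids examined by TEM.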

[7] = cited from earlier work
[8] = system: purified bovine brain tubulin; test: Centrifugal assay for spiral formation; format: biochemical; conditions: threshold EC50 < 100 μM
Summary of the method: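 Purified bovine brain tubulin (MAP-free) at 10 μM in 0.75 M monosodium glutamate (stock pH 6.6), 10 μM GTP, 4% (v/v) DMSO as compound solvent. Incubated 20 min at 30 °C, then centrifuged 15 min at room temperature (about 20 °C). Lowry protein measured in supernatant and in uncentrifuged mixture. EC50 is the concentration removing 50% of tubulin from the supernatant versus no-compound reactions.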

Molecule: (−)-rhazinilam
- IC50 [1]: 0.97 ± 0.3 µM
- inhibition of the binding of radiolabeled colchicine to tubulin (tubulin [2]): no inhibitory effect
- inhibition of the binding of radiolabeled paclitaxel to preformed microtubules (preformed microtubules): no inhibitory effect
- disassembly of polymer at 0 °C ([3]; 20 μM compound + 0.4 mM GTP, 0.75 M glutamate (Fig. 5, curve 4)): little disassembly
- disassembly of polymer at 0 °C ([3]; 20 μM compound, no GTP, 0.75 M glutamate (Fig. 5, curve 2)): disassembled slowly in the cold
- concentration at end of the inhibitory effect on tubulin assembly ([3]; 0.8 M glutamate, 0.4 mM GTP, 10 μM tubulin (Fig. 2, curve 4)): 3 µM
- concentration at onset of spiral induction ([3]; 0.8 M glutamate, 0.4 mM GTP, 10 μM tubulin (Fig. 2, curve 5)): 4 µM
- effect on microtubules in cultured cells (cultured cells): formation of extensive bundled microtubules
- inhibition of the binding of [3H]vinblastine to tubulin (tubulin [4]): unable to reproduce this result
- inhibition of the binding of [3H]vinblastine to tubulin (tubulin [5]): inhibited the binding

Molecule: CC[C@]1(O)C[C@@H]2CN(CCc3c([nH]c4ccccc34)[C@@](C(=O)OC)(c3cc4c(cc3OC)N(C)[C@H]3[C@@](O)(C(=O)OC)[C@H](OC(C)=O)[C@]5(CC)C=CCN6CC[C@]43[C@@H]65)C2)C1 [vinblastine]
- morphology of polymer formed in glutamate with 10 μM GTP [6]: typical tight spirals

Molecule: (+)-rhazinilam
- activity of the enantiomer, in words [7]: inactive

Molecule: CC12CCCn3ccc(c31)-c1ccccc1NC(=O)CC2 (stereo not shown) [Compound 5]
- IC50 [1]: 3.8 ± 1 µM

Molecule: (±)-rhazinilam
- activity in the tubulin-based (spiralization) assay, in words [8]: approximately half as active as (−)-rhazinilam
- IC50 [1]: 1.8 ± 0.7 µM
- activity in the cell-based (MCF-7) assay, in words ([1]; threshold IC50 < 10 μM): approximately half as active as (−)-rhazinilam
